Among the data in ChEMBL document CHEMBL1143831, “Small molecule inhibitors of aggregation indicate that amyloid beta oligomerization and fibrillization pathways are independent and distinct” (J Biol Chem, 2007) are IC50, Activity and inhibition values, retold here.

The nature of assay [1]: Inhibition of synthetic amyloid beta-42 oligomerization by ELISA. (In general: In an ELISA, binding on a coated surface is turned into a signal by an enzyme label.)
Assay [2] can be described thus: Inhibition of synthetic amyloid beta42 oligomer formation by Western blot. Put shortly: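 Aβ42 (NaOH stock, 45 µM final) incubated in PBS pH 7.4, 0.02% sodium azide at room temperature without stirring for 5 days, with compound at 300 µM in DMSO; vehicle controls at 1% DMSO. Aliquots were mixed 1:1 with 2x SDS sample buffer, boiled 5 min, and run on 4-20% Tris-HCl gels. The gels were transferred to nitrocellulose and probed with A11 anti-oligomer antibody, with 6E10 also used.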

A short description of assay [3]: Inhibition of synthetic amyloid beta-42 fibrillation at 30 uM by ThT fluorescence analysis relative to control. In a few lines:
(§1)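 Aβ42 (45 µM final) from 2 mM NaOH stock, sonicated, diluted into 10 mM HEPES, 100 mM NaCl, 0.02% sodium azide, pH 7.4; stirred at room temperature 4 days with compound in DMSO (controls 1% DMSO). Aliquot mixed with 3 µM ThT; ex 442 nm, em 482 nm; corrected with parallel protein-free reactions; triplicate, % of control.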

A short description of assay [4]: Inhibition of synthetic amyloid beta42 fibrillation at 300 uM by ThT fluorescence analysis relative to control. In a few lines:
as §1

Assay [5] can be described thus: Inhibition of synthetic amyloid beta-42 fibrillation at 30 uM by light scattering analysis relative to control. In a few lines:
(§2)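 Aβ42 (45 µM final) from 2 mM NaOH stock, diluted into 10 mM HEPES, 100 mM NaCl, 0.02% sodium azide, pH 7.4; stirred at room temperature 4 days with compound in DMSO (controls 1% DMSO). Turbidity at 400 nm, corrected by the 400 nm reading of supernatant after 14,000 rpm, 30 min centrifugation; triplicate, relative to control.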

Assay [6] in a line: Inhibition of synthetic amyloid beta-42 fibrillation at 300 uM by light scattering analysis relative to control. In a few lines: as §2

Structures can show the parent of a compound that is named as a salt. The source made the active and inactive calls. The calls are words filed in the database; no cut-off is given here.

A word on the IC50: it is the concentration needed to halve the response being measured. Read a high IC50 as lower potency. The compound `O=C(c1ccccc1O)c1ccccc1O` [2,2'-DIHYDROXYBENZPHENONE] came in with an IC50 in assay [1] of 244 µM.
Regarding `CC(Cc1ccc(O)c(O)c1)C(C)Cc1ccc(O)c(O)c1` (stereo not given) [NORDIHYDROGUAIARETIC ACID], the result in assay [2] was inactive. Moreover, the IC50 in assay [1] is 14.5 µM.
The matching figures for `CO[C@H]1/C=C/O[C@@]2(C)Oc3c(C)c(O)c4c(O)c(cc(O)c4c3C2=O)NC(=O)/C(C)=C\C=C\[C@H](C)[C@H](O)[C@@H](C)[C@@H](O)[C@@H](C)[C@H](OC(C)=O)[C@@H]1C` [RIFAMYCIN]: “inactive” and 31.6 µM.
For the compound `COc1cc(/C=C/C(=O)CC(=O)/C=C/c2ccc(O)c(OC)c2)ccc1O` [CURCUMIN], the IC50 in assay [1] amounted to 361 µM.
In the case of `CN(C)[C@@H]1C(O)=C(C(=O)NCN2CCCC2)C(=O)[C@@]2(O)C(O)=C3C(=O)c4c(O)cccc4[C@@](C)(O)[C@H]3C[C@@H]12` [ROLITETRACYCLINE], the result in assay [2] was inactive. The IC50 in assay [1] is 1.87 µM.
With `O=C1C=CC(=O)c2c(O)cccc21` [JUGLONE], in assay [2], the outcome was Active. Also, the IC50 in assay [1] worked out at 67.6 µM.
One may read the inhibition as the drop in the measured response relative to a control, in per cent. On to “N,N,N-trimethylhexadecan-1-aminium bromide”, for which the result in assay [2] and in assay [6] was inactive. In addition, the inhibition is 9.8% in assay [3] and 0.5% in assay [4]. The outcome in assay [5] was Active.
Take `O=c1cc2oc3cc(O)c(-c4ccc(O)cc4O)cc3nc-2cc1-c1ccc(O)cc1O` [LACMOID]: the result in assay [2] was inactive. The compound further yielded an IC50 in assay [1] of 25.5 µM.
In assay [1], CETRIMIDE [listing 1 of 2 here] yielded an IC50 of 15.9 µM. In other words, the double-digit micromolar range.
As for `COc1cc(-c2ccc(/N=N/c3ccc4c(S(=O)(=O)O)cc(S(=O)(=O)O)c(N)c4c3O)c(OC)c2)ccc1/N=N/c1ccc2c(S(=O)(=O)O)cc(S(=O)(=O)O)c(N)c2c1O` [CHICAGO SKY BLUE SODIUM], the outcome in assay [2] was inactive. The compound also displayed an IC50 in assay [1] of 2.58 µM.
Compound `O=S1(=O)OC(c2ccc(O)cc2)(c2ccc(O)cc2)c2ccccc21` [PHENOLSULFONPHTHALEIN] showed an IC50 in assay [1] of 426 µM.
As to `O=c1c(O)c(-c2cc(O)c(O)c(O)c2)oc2cc(O)cc(O)c12` [MYRICETIN], the outcome in assay [2] was Active. Further, in assay [1], the midpoint of inhibition, the IC50, lay at 107 µM.
In the same order, the values of `CCN(CCO)c1ccc(/N=N/c2sc3cc(OC)ccc3[n+]2C)cc1` [BASIC BLUE 41] are “inactive” and 0.12 µM.
As for `COc1cccc(C=O)c1O`, in assay [2], the result was inactive. Besides, the IC50 in assay [1] amounted to 6.15 µM.
As to `CCN(CC)c1ccc2c(-c3ccccc3C(C)=O)c3ccc(=[N+](CC)CC)cc-3oc2c1`, half-maximal inhibition in assay [1] (IC50) required 310 µM.
As to `C=C1c2c(Cl)ccc(O)c2C(=O)C2=C(O)[C@]3(O)C(=O)C(C(N)=O)=C(O)[C@@H](N(C)C)[C@@H]3[C@@H](O)[C@H]12.O=C(O)c1cc(S(=O)(=O)O)ccc1O` [MECLOCYCLINE SULFOSALICYLATE], the result in assay [2] was inactive. Also, the midpoint of inhibition in assay [1], the IC50, lay at 0.25 µM.
For the compound `COc1ccc2c(c1)c(CC(=O)O)c(C)n2C(=O)c1ccc(Cl)cc1` [INDOMETHACIN], the IC50 in assay [1] was determined as 958 µM.
In the case of `Nc1c(/N=N/c2ccc(-c3ccc(/N=N/c4cc(S(=O)(=O)O)c5ccccc5c4N)cc3)cc2)cc(S(=O)(=O)O)c2ccccc12` [CONGO RED], the result in assay [2] was inactive. For the same compound, the IC50 in assay [1] amounted to 10 µM.
On to `CNc1ccc2nc3ccc(N)cc3[s+]c2c1` [AZURE C], for which, in assay [2], the outcome was inactive. In addition, the IC50 in assay [1] is 0.09 µM.
In the same order, the values of `Cc1ccc2ccc3ccc(C)nc3c2n1` [NEOCUPROINE] are “inactive” and 17.4 µM.
As to `O=C(O)c1ccccc1-c1c2cc(Br)c(=O)c(Br)c-2oc2c(Br)c(O)c(Br)cc12` [EOSIN Y SODIUM], the midpoint of inhibition in assay [1], the IC50, lay at 2790 µM. In other words, the millimolar range.
Regarding `COc1cccc2c1C(=O)c1c(O)c3c(c(O)c1C2=O)C[C@@](O)(C(C)=O)C[C@@H]3O[C@H]1C[C@H](N)[C@H](O)[C@H](C)O1` [DAUNORUBICIN HYDROCHLORIDE], in assay [2], the outcome was inactive. In addition, in assay [1], the IC50 came out at 7.48 µM.
In the same order, the values of `C1CCSC1` [TETRAHYDROTHIOPHENE] are “Active” and 122 µM.
The matching figures for `O=C1C=Cc2ccccc2C1=O` [1,2-NAPHTHOQUINONE]: “inactive” and 11.5 µM.
Compound `COc1ccc2nc3cc(Cl)ccc3c(NC(C)CCCN(CCCl)CCCl)c2c1` (stereo not given) registered an IC50 in assay [1] of 2050 µM.
With CETRIMIDE [listing 2 of 2 here], the outcome in assay [2] and in assay [6] was inactive. Moreover, the inhibition worked out at 112% in assay [3] and 0.7% in assay [4].
In assay [1], `OCCN1CCN(CCCN2c3ccccc3Sc3ccc(Cl)cc32)CC1` [PERPHENAZINE] returned an IC50 of 26.1 µM.
